Laboratory results from ChEMBL document CHEMBL3877253, “Discovery of new hit-molecules targeting Plasmodium falciparum through a global SAR study of the 4-substituted-2-trichloromethylquinazoline antiplasmodial scaffold” (Eur J Med Chem, 2017).

What was measured:
[1] = Cytotoxicity against human HepG2 cells assessed as reduction in cell viability after 72 hrs by MTT assay; type: toxicity, cell-based
Summary of the method: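 HepG2 hepatocarcinoma cells in RPMI with 10% FBS, L-glutamine, penicillin/streptomycin, 37 °C, 6% CO2. Seeded 5.10^3 cells/well, 24 h attachment, then compounds added from DMSO (final under 0.5% v/v) at various concentrations for 72 h, triplicates. Wells checked microscopically for precipitate. MTT 0.5 mg/mL 2 h, formazan dissolved in DMSO, A570 (ref 630 nm). Viability as % of untreated cells; CC50 from dose–response curve.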

[2] = Selectivity index, ratio of CC50 for human HepG2 cells to IC50 for chloroquine/pyrimethamine/proguanil-resistant Plasmodium falciparum K1 infected in human erythrocytes; type: functional
[3] = system: Plasmodium falciparum; assay: Antiplasmodial activity against chloroquine/pyrimethamine/proguanil-resistant Plasmodium falciparum K1 infected in human erythrocytes after 72 hrs by SYBR Green 1 dye based fluorescence spectrophotometric method; type: functional, cell-based; conditions: K1, 72 h

Compound: Clc1nc(C(Cl)(Cl)Cl)nc2ccccc12
- CC50 at 72 h [1]: > 125 µM
- Ratio CC50/IC50 [2]: >2.3

Compound: FC(F)(F)c1cccc(Nc2cc(C(Cl)(Cl)Cl)nc3ccccc23)c1
- IC50 [3]: 1.3 µM
- CC50 at 72 h [1]: 6.5 µM
- Ratio CC50/IC50 [2]: 5

Compound: Clc1ccc(Sc2nc3ccccc3nc2C(Cl)(Cl)Cl)cc1
- IC50 [3]: 0.5 µM
- CC50 at 72 h [1]: 38.6 µM
- Ratio CC50/IC50 [2]: 77.2

Compound: Clc1ccc(Nc2cc(C(Cl)(Cl)Cl)nc3ccccc23)c(Cl)c1
- IC50 [3]: 1.3 µM
- CC50 at 72 h [1]: 11.7 µM
- Ratio CC50/IC50 [2]: 9

Compound: O=C1C(O)=C([C@H]2CC[C@H](c3ccc(Cl)cc3)CC2)C(=O)c2ccccc21 [ATOVAQUONE]
- IC50 [3]: 0.001 µM
- CC50 at 72 h [1]: > 15.6 µM
- Ratio CC50/IC50 [2]: 15600

Compound: C[C@H]1c2cccc(O)c2C(=O)C2=C(O)[C@]3(O)C(=O)C(C(N)=O)=C(O)[C@@H](N(C)C)[C@@H]3[C@@H](O)[C@@H]21.O [DOXYCYCLINE]
- Ratio CC50/IC50 [2]: 3.3
